Published values of several laboratories.
Each line is one published result; the experiments were not run side by side.
Target: Activin receptor type-1 (ACVR1, Homo sapiens, UniProt Q04771)
Residues used in one study (Q04771 21-509): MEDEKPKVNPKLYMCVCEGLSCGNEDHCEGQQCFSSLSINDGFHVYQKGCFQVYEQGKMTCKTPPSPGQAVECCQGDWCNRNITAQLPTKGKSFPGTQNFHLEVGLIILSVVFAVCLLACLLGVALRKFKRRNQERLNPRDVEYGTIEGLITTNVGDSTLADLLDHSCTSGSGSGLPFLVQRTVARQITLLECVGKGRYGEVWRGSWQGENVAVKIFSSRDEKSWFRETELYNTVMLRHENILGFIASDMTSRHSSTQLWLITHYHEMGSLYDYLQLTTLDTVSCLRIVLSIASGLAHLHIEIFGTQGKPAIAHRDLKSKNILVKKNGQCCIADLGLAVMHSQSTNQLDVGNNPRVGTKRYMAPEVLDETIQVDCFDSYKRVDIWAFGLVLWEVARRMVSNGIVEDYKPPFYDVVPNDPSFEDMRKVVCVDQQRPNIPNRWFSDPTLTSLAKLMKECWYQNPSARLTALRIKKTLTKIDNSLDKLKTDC

Compound | effect on | method | concentration | remaining binding
C[C@H](c1cccc(C#N)c1)n1cc(Cl)cc(C(N)=O)c1=N | cell-free assay | competition with immobilised ligand | 1 µM | 88%
Nc1ncc2c(n1)-c1c([nH]c3ccc(C#CC4CC4)cc13)CCCC2 | binding | competition with immobilised ligand | 1 µM | 100%
CNC(=O)[C@@H]1CC[C@@H](n2c(-c3ccc4cnccc4c3)nc3ccc(C(=O)NCc4cccc(C(N)=O)c4)cc32)C1 | binding | competition with immobilised ligand | 1 µM | 46%
c1cncc(-c2cccc(Nc3nccc(NC4CCCCC4)n3)c2)c1 | binding | competition with immobilised ligand | 10 µM | 15%
CSc1cccnc1N1CCN(Cc2nc3ccccc3[nH]2)CC1 | cell-free assay | competition with immobilised ligand | 1 µM | 100%
CN(C)c1ncc(F)c(-c2cnn3ncccc23)n1 | binding | – | 1 µM | 79%
COCCOc1nc(-c2ccc(Cl)nc2)nc2c1CN(C(=O)c1ncn3ccccc13)CC2 | cell-free assay | competition with immobilised ligand | 0.1 µM | 100%
CN(c1nccc(-c2cnn3ncccc23)n1)C1CC1 | binding | – | 1 µM | 93%
O=C(c1ccc(Nc2ncc(Cl)c(-c3cc4ccccc4s3)n2)cc1)N1CCC(N2CCCC2)CC1 | binding | competition with immobilised ligand | 1 µM | 69%
Cc1nccc(COC(=O)N2C[C@@H]3[C@@H](CNC(=O)c4ccc5[nH]nnc5c4)[C@@H]3C2)n1 | cell-free assay | competition with immobilised ligand | 1 µM | 95%
Cc1cnn2ncc(-c3ccnc(N(C)C)n3)c2c1 | binding | – | 1 µM | 100%
Cc1nc(N2CC[C@@H](O)C2)ncc1-c1cc(C(F)(F)F)cc2[nH]ncc12 | cell-free assay | competition with immobilised ligand | 1 µM | 80%
C[C@@H](c1ccc(-n2cnc3c(N)ncnc32)cc1)N1CCc2nn(C)c(Cc3ccccc3)c2C1=O | binding | competition with immobilised ligand | 0.1 µM | 85%
O=C(NCCCN1CCOCC1)c1ccc(Nc2nccc(-c3cc4ccccc4s3)n2)cc1 | binding | competition with immobilised ligand | 1 µM | 14%
F[C@@H]1CCN(c2nccc(-c3cnn4ncccc34)n2)C1 | binding | – | 1 µM | 80%
Cc1cnc(Nc2ccc(C(=O)N3CCC(N4CCCC4)CC3)cc2)nc1-c1cc2ccccc2s1 | binding | competition with immobilised ligand | 1 µM | 72%
C=CC(=O)N1CCC(C(=O)NCC(=O)N2CCN(c3nc(-c4cnc(N)nc4C(F)F)nc(N4CCOCC4)n3)CC2)CC1 | binding | competition with immobilised ligand | 1 µM | 100%
CN(CCCC(F)(F)F)c1nccc(-c2cnn3ncccc23)n1 | binding | – | 1 µM | 77%
O=C(Nc1c[nH]nc1C(=O)NC1CCNCC1)c1cc(F)cc(F)c1 | binding | competition with immobilised ligand | 1 µM | 100%
COc1ccc2c(c1)O[C@@H](c1ccc(OC)c(OC)c1)C[C@H]2NC(=O)C1(c2ccc3c(c2)OC(F)(F)O3)CC1 | cell-free assay | competition with immobilised ligand | 1 µM | 100%
C[C@H]1CCN(c2nccc(-c3cnn4ncccc34)n2)C1 | binding | – | 1 µM | 100%
